In brackets after ≈: the same amount, converted by molar mass.
Experiments:
[1] = test system: Escherichia coli; assay: Antibacterial activity against Escherichia coli ATCC 8739 after 24 hrs by microdilution assay; format: functional; conditions: ATCC 8739, 24 h
Method in brief: (§1)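 Broth microdilution in Mueller-Hinton medium buffered to pH 7.4 (±0.2), with DMSO as diluent at no more than 2% final. Compounds were tested as 2-fold serial dilutions from 2000 to 0.488 µmol/l. The inoculum was 0.5 McFarland (1.5×10^8 cfu/ml). Plates were held at 37 °C and read visually at 24 and 48 h. MIC was taken as 95% growth inhibition versus control, determined twice in duplicate.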

[2] = test system: Escherichia coli; assay: Antibacterial activity against Escherichia coli ATCC 8739 after 48 hrs by microdilution assay; format: functional; conditions: ATCC 8739, 48 h; method in brief: as §1
[3] = test system: K562; assay: Induction of apoptosis in human K562 cells assessed as caspase 3/7 activity after 24 hrs by caspase-glo luminescent assay; format: cell-based; conditions: K562, 24 h
Method in brief: (§2)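 Cells were seeded at 500 per well in their growth media and exposed to 12 concentrations from 40 µM to 1 nM, delivered from DMSO, in triplicate. After 24 h, caspase-3/7 activity was read by Caspase-Glo luminescence. Data were normalized and ED50 was fitted by variable-slope nonlinear regression.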

[4] = test system: Staphylococcus aureus; assay: Antibacterial activity against Staphylococcus aureus ATCC 6538 after 24 hrs by microdilution assay; format: functional; conditions: ATCC 6538, 24 h
[5] = test system: HL-60; assay: Cytotoxicity against human HL60 cells assessed as reduction in cell viability after 48 hrs by ATPlite-based luminescent assay; conditions: HL-60, 48 h
Method in brief: (§3)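 Cells were grown […] with 10% FBS, glutamax, NEAA and pen/strep at 37 °C, 5% CO2. Media were DMEM for RPE-1, HepG2 and BJ (BJ plus 10 ng/ml bFGF), F-12K for PC3, and IMDM for K562/HL-60. Cells were seeded at 500 per well and dosed from DMSO at 12 concentrations, 40 µM to 1 nM, in triplicate. After 48 h, intracellular ATP was read by luminescence. ED50 was obtained by variable-slope nonlinear regression.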

[6] = test system: Klebsiella pneumoniae; assay: Antibacterial activity against Klebsiella pneumoniae HK11750/08 clinical isolate after 24 hrs by microdilution assay; format: functional; conditions: HK11750/08, 24 h
[7] = test system: Staphylococcus aureus; assay: Antibacterial activity against Staphylococcus aureus ATCC 6538 after 48 hrs by microdilution assay; format: functional; conditions: ATCC 6538, 48 h
[8] = test system: HepG2; assay: Cytotoxicity against human HepG2 cells assessed as reduction in cell viability after 48 hrs by ATPlite-based luminescent assay; conditions: HepG2, 48 h; method in brief: as §3
[9] = test system: Pseudomonas aeruginosa; assay: Antibacterial activity against Pseudomonas aeruginosa ATCC 9027 after 24 hrs by microdilution assay; format: functional; conditions: ATCC 9027, 24 h; method in brief: as §1
[10] = test system: Enterococcus sp.; assay: Antibacterial activity against Enterococcus sp. HK14365/08 clinical isolate after 48 hrs by microdilution assay; format: functional; conditions: HK14365/08, 48 h
[11] = test system: Staphylococcus epidermidis; assay: Antibacterial activity against Staphylococcus epidermidis HK6966/08 clinical isolate after 48 hrs by microdilution assay; format: functional; conditions: HK6966/08, 48 h
[12] = test system: HepG2; assay: Induction of apoptosis in human HepG2 cells assessed as caspase 3/7 activity after 24 hrs by caspase-glo luminescent assay; format: cell-based; conditions: HepG2, 24 h; method in brief: as §2
[13] = test system: HL-60; assay: Induction of apoptosis in human HL60 cells assessed as caspase 3/7 activity after 24 hrs by caspase-glo luminescent assay; format: cell-based; conditions: HL-60, 24 h; method in brief: as §2
[14] = test system: PC-3; assay: Cytotoxicity against human PC3 cells assessed as reduction in cell viability after 48 hrs by ATPlite-based luminescent assay; conditions: PC-3, 48 h; method in brief: as §3
[15] = test system: Pseudomonas aeruginosa; assay: Antibacterial activity against Pseudomonas aeruginosa ATCC 9027 after 48 hrs by microdilution assay; format: functional; conditions: ATCC 9027, 48 h; method in brief: as §1
[16] = test system: Enterococcus sp.; assay: Antibacterial activity against Enterococcus sp. HK14365/08 clinical isolate after 24 hrs by microdilution assay; format: functional; conditions: HK14365/08, 24 h
[17] = test system: Klebsiella pneumoniae; assay: Antibacterial activity against Klebsiella pneumoniae HK14368/08 clinical isolate after 48 hrs by microdilution assay; format: functional; conditions: HK14368/08, 48 h
[18] = test system: Klebsiella pneumoniae; assay: Antibacterial activity against Klebsiella pneumoniae HK11750/08 clinical isolate after 48 hrs by microdilution assay; format: functional; conditions: HK11750/08, 48 h
[19] = test system: BJ; assay: Cytotoxicity against human BJ cells assessed as reduction in cell viability after 48 hrs by ATPlite-based luminescent assay; method in brief: as §3
[20] = test system: TERT-RPE1; assay: Induction of apoptosis in human RPE1 cells assessed as caspase 3/7 activity after 24 hrs by caspase-glo luminescent assay; format: cell-based; conditions: RPE-1, 24 h; method in brief: as §2
[21] = test system: Staphylococcus aureus; assay: Antibacterial activity against methicillin-resistant Staphylococcus aureus HK5996/08 clinical isolate after 24 hrs by microdilution assay; format: functional; conditions: HK5996/08, 24 h
[22] = test system: Klebsiella pneumoniae; assay: Antibacterial activity against Klebsiella pneumoniae HK14368/08 clinical isolate after 24 hrs by microdilution assay; format: functional; conditions: HK14368/08, 24 h
[23] = test system: K562; assay: Cytotoxicity against human K562 cells assessed as reduction in cell viability after 48 hrs by ATPlite-based luminescent assay; conditions: K562, 48 h; method in brief: as §3
[24] = test system: Staphylococcus epidermidis; assay: Antibacterial activity against Staphylococcus epidermidis HK6966/08 clinical isolate after 24 hrs by microdilution assay; format: functional; conditions: HK6966/08, 24 h
[25] = test system: PC-3; assay: Induction of apoptosis in human PC3 cells assessed as caspase 3/7 activity after 24 hrs by caspase-glo luminescent assay; format: cell-based; conditions: PC-3, 24 h; method in brief: as §2
[26] = test system: Staphylococcus aureus; assay: Antibacterial activity against methicillin-resistant Staphylococcus aureus HK5996/08 clinical isolate after 48 hrs by microdilution assay; format: functional; conditions: HK5996/08, 48 h
[27] = test system: TERT-RPE1; assay: Cytotoxicity against human RPE1 cells assessed as reduction in cell viability after 48 hrs by ATPlite-based luminescent assay; conditions: RPE-1, 48 h; method in brief: as §3
[28] = test system: MCF7; assay: Cytotoxicity against human MCF7 cells assessed as reduction in cell viability after 48 hrs by ATPlite-based luminescent assay; conditions: MCF7, 48 h

Row | Compound | MIC95 [1] | MIC95 [2] | IC50 [3] | MIC95 [4] | IC50 [5] | MIC95 [6] | MIC95 [7] | IC50 [8] | MIC95 [9] | MIC95 [10] | MIC95 [11] | IC50 [12] | IC50 [13] | IC50 [14] | MIC95 [15] | MIC95 [16] | MIC95 [17] | MIC95 [18] | IC50 [19] | IC50 [20] | also measured
1 | COc1cc(OC)c(C2=C(c3ccc(OC)c(OC)c3OC)COC2=O)c(OC)c1 | > 500 µM | > 500 µM | > 40 µM | 31.2 µM (≈ 13 µg/mL) | > 40 µM | > 500 µM | 31.2 µM (≈ 13 µg/mL) | > 40 µM | > 500 µM | > 500 µM | 125 µM (≈ 52.1 µg/mL) | > 40 µM | > 40 µM | > 40 µM | > 500 µM | > 500 µM | > 500 µM | > 500 µM | > 40 µM | > 40 µM | MIC95 [21]: 62.5 µM (≈ 26 µg/mL); MIC95 [22]: > 500 µM; IC50 [23]: 22.8 µM; MIC95 [24]: 125 µM (≈ 52.1 µg/mL); IC50 [25]: > 40 µM; MIC95 [26]: 62.5 µM (≈ 26 µg/mL); IC50 [27]: > 40 µM; IC50 [28]: > 40 µM
2 | Cc1ccc(C2=C(c3cccc(C(F)(F)F)c3)C(=O)OC2)cc1 | > 500 µM | > 500 µM | 0.31 µM | 31.2 µM (≈ 9.95 µg/mL) | 0.66 µM | > 500 µM | 31.2 µM (≈ 9.95 µg/mL) | > 40 µM | > 500 µM | > 500 µM | 15.6 µM (≈ 4.97 µg/mL) | > 40 µM | 2.66 µM | > 40 µM | > 500 µM | > 500 µM | > 500 µM | > 500 µM | > 40 µM | > 40 µM | MIC95 [21]: 31.2 µM (≈ 9.95 µg/mL); MIC95 [22]: > 500 µM; IC50 [23]: 0.29 µM; MIC95 [24]: 15.6 µM (≈ 4.97 µg/mL); IC50 [25]: > 40 µM; MIC95 [26]: 31.2 µM (≈ 9.95 µg/mL); IC50 [27]: 1.33 µM; IC50 [28]: 19.1 µM
3 | O=C1OCC(c2ccc(C(F)(F)F)cc2)=C1c1c[nH]c2ccccc12 | > 125 µM | > 125 µM | > 40 µM | > 125 µM | 0.67 µM | > 125 µM | > 125 µM | > 40 µM | > 125 µM | > 125 µM | > 125 µM | > 40 µM | 2.94 µM | > 40 µM | > 125 µM | > 125 µM | > 125 µM | > 125 µM | > 40 µM | 1.54 µM | MIC95 [21]: > 125 µM; MIC95 [22]: > 125 µM; IC50 [23]: 0.26 µM; MIC95 [24]: > 125 µM; IC50 [25]: > 40 µM; MIC95 [26]: > 125 µM; IC50 [27]: 0.87 µM; IC50 [28]: > 40 µM
4 | COc1ccc(C2=C(c3ccc(OC)c(OC)c3)C(CO)OC2=O)cc1 (stereo not given) | > 125 µM | > 125 µM | > 40 µM | 125 µM (≈ 44.5 µg/mL) | > 40 µM | > 125 µM | 125 µM (≈ 44.5 µg/mL) | > 40 µM | > 125 µM | > 125 µM | 62.5 µM (≈ 22.3 µg/mL) | > 40 µM | > 40 µM | > 40 µM | > 125 µM | > 125 µM | > 125 µM | > 125 µM | > 40 µM | > 40 µM | MIC95 [21]: 125 µM (≈ 44.5 µg/mL); MIC95 [22]: > 125 µM; IC50 [23]: > 40 µM; MIC95 [24]: 62.5 µM (≈ 22.3 µg/mL); IC50 [25]: > 40 µM; MIC95 [26]: 125 µM (≈ 44.5 µg/mL); IC50 [27]: > 40 µM; IC50 [28]: > 40 µM
5 | Cc1ccc(C2=C(c3ccc(Br)cc3)C(=O)OC2)cc1 | > 1000 µM | > 1000 µM | 0.29 µM | 7.81 µM (≈ 2.57 µg/mL) | 0.65 µM | > 1000 µM | 15.6 µM (≈ 5.14 µg/mL) | > 40 µM | > 1000 µM | > 1000 µM | 31.2 µM (≈ 10.3 µg/mL) | > 40 µM | 2.77 µM | > 40 µM | > 1000 µM | > 1000 µM | > 1000 µM | > 1000 µM | > 40 µM | 8.16 µM | MIC95 [21]: 62.5 µM (≈ 20.6 µg/mL); MIC95 [22]: > 1000 µM; IC50 [23]: 0.3 µM; MIC95 [24]: 15.6 µM (≈ 5.14 µg/mL); IC50 [25]: > 40 µM; MIC95 [26]: 62.5 µM (≈ 20.6 µg/mL); IC50 [27]: 0.97 µM; IC50 [28]: 14.8 µM

— ChEMBL document CHEMBL4251593, “Nontoxic combretafuranone analogues with high in vitro antibacterial activity” (Eur J Med Chem, 2018)
